Screens (PubChem BioAssay)
SR-BI DiI-HDL act: activators of SR-BI mediated HDL lipid uptake | CHO ldlA[mSR-BI] cells, DiI-HDL uptake fluorescence, 3 h; 100 = double the neutral-control signal | activation, % at 12.5 µM | 320,000 compounds, 0.096% hits | AID 504775;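 active means mean replicate activation of at least 60% and every replicate at or above 60%; inconclusive means mean or all-replicate condition met, but not both; inactive means mean below 60% and not all replicates reaching 60%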
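Test system: SR-BI-overexpressing, LDLR-lacking CHO cells; Medium: Ham's F12 with 0.5% BSA, HEPES 25 mM, pH 7.4; Schedule: 3 h, 37 °C; Technique: bottom-read fluorescence, 550/595 nm.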
FID counter: displaces DNA intercalator in HCV helicase counter-screen; DNA fluorescent intercalator displacement, fluorescence; inhibition, % at 7.9 µM; 290,000 compounds, 0.17% hits; AID 1845; in the data active means inhibition above about 37%;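 further: higher means more ethidium bromide displaced from hairpin DNA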
ANO1 activ: activators or potentiators of mouse TMEM16A chloride channel. Q8BHY3. HEK293 TMEM16A/YFP-H148Q/I152L, iodide quench fluorescence; stronger effect = lower value. B-score at 10 µM. 340,000 compounds, 0.3% hits. AID 623877;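 active means fluorescence-ratio B-score plate-corrected deviation score at least 3 library SD below zero, with starting fluorescence score within 5 deviations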;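 further: channel opened by trigger with iodide after compound preincubation; score built on the fluorescence ratio of max minus min over baseline; more negative score means more quench and so TMEM16A activation or potentiation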
Kir21 block: inhibitors of mouse Kir2.1 inward-rectifier potassium channel. B-score at 10 µM. 310,000 compounds, 0.85% hits. HEK293-Kir2.1, FluxOR thallium flux fluorescence; stronger effect = lower value;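 active means fluorescence ratio B-score at or below minus 3 SD of library scores, with starting-brightness B-score within 2 SD, cut at about -4.2 in these data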;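 further: channel flux triggered by added potassium and thallium sulfate stimulus; B-score of peak minus minimum fluorescence over baseline after thallium stimulus; more negative B-score means stronger Kir2.1 block with less thallium influx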
SR-BI DiI inh: mouse SR-BI HDL lipid transfer inhibition. Q61009. AID 488896. inhibition, % at 12.5 µM. 320,000 compounds, 0.96% hits. ldlA[mSR-BI] CHO cells, DiI-HDL uptake fluorescence, 3 h;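 active means mean replicate inhibition of at least 70% and a set share of replicates each scoring 70 or more; inconclusive means meets just one of the two criteria; inactive means fails both criteria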
Target sequence (Q61009 whole entry, looked up): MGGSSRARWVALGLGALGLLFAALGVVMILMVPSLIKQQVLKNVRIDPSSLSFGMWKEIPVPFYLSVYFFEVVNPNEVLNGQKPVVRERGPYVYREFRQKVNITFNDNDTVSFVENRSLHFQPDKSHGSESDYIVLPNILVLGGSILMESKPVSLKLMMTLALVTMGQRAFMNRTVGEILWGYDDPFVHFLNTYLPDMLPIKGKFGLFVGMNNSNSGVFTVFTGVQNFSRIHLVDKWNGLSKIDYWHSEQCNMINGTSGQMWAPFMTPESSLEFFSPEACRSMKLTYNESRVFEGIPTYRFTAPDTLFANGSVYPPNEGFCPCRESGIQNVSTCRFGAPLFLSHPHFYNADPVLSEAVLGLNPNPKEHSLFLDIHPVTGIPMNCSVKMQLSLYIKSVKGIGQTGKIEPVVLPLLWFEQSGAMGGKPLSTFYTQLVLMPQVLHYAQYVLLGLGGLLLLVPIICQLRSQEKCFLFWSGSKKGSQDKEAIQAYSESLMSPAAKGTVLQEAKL
ANO1 block: inhibitors of mouse TMEM16A calcium-activated chloride channel; HEK293 TMEM16A/YFP iodide influx fluorescence, ionomycin; normalized B-score (activity score, 25-100; higher = stronger inhibition) at 10 µM; 310,000 compounds, 1.2% hits; AID 588511;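 active means ratio plate-corrected score three or more library SD toward inhibition, starting fluorescence score within five deviations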;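 further: score derived from kinetic fluorescence span divided by baseline fluorescence per well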
DiI quench: DiI fluorescence quenching in cell-free counter-screen. shares compounds with SR-BI DiI inh. AC50, µM (top dose mostly 35 µM). cell-free DiI-HDL fluorescence quenching, 30 min. 470 compounds, 20% hits;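 active means quenching, a falling signal, with AC50 below a set limit tied to the top valid dose, actives reach about 32 µM in these data; inconclusive means no clear call, values can overlap the other calls; inactive means rising signal, and the rest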
Each line names hits and unclear results; the compound was inactive in the other large screens (follow-up assays come after a bar, where shown). The list is not random: actives were taken first. Their share in the collection is about 3%.

Nn1c(Cc2cccc3ccccc23)n[nH]c1=S	none
CCC(C)[C@H](NC(=O)[C@@H]1Cc2c([nH]c3ccccc23)C2c3ccccc3C(=O)N21)C(=O)N1CCC[C@@H]1C(=O)O (stereo partly specified)	none
COC(=O)C1CCN(S(=O)(=O)CCNC(=O)c2ccc3c(c2)OCO3)CC1	none (no result: FID counter)
Cc1cc2nc(CS)[nH]c2cc1C	none
COc1ccc(OC)c(-c2nn(-c3ccccc3)cc2C(=O)NCC(c2ccco2)N2CCCC2)c1 (stereo unspecified)	none (no result: FID counter, Kir21 block, ANO1 block)
CCc1sc(N2C(=O)C3C4CCC(C4=C(C)C)C3C2=O)nc1-c1ccccc1 (stereo unspecified)	SR-BI DiI inh 84 | DiI quench inactive
O=C(C[C@H]1C/C=C\CCC(=O)OC[C@H]2CCCN2C1=O)NCCO	none (no result: FID counter, Kir21 block, ANO1 block) | DiI quench inactive
O=C(CCc1ccc(S(=O)(=O)N2CCOCC2)cc1)Nc1nccs1	none
COc1cc(CNC(C)c2ccccc2)cc(Br)c1OCc1ccccc1 (stereo unspecified)	none
CCOc1cc(CNCc2ccccn2)cc(Cl)c1OCC	none
COc1ccc(C(=O)CSc2nnc(CNC(=O)c3ccc(S(=O)(=O)N(C)C)cc3)o2)cc1	SR-BI DiI inh 78 | DiI quench inactive
O=C(Nc1cccc(-c2csc(Nc3ccc(Cl)cc3)n2)c1)c1cccc(C(F)(F)F)c1	SR-BI DiI inh 110 (no result: FID counter) | DiI quench 2.1µM
CCC(=O)Nc1ccc(Cl)c(NC(=O)c2cccc(OC)c2)c1	SR-BI DiI inh 80 | DiI quench inactive
Fc1ccc(-c2cc(-c3cccs3)cc(-c3ccccc3)n2)cc1	SR-BI DiI inh 83 | DiI quench inactive
NC(=O)c1cc(-c2ccccc2)sc1NC(=O)CN1CCCCC1	SR-BI DiI inh 73 | DiI quench inactive
C[n+]1cn(CC(O)COCc2ccccc2)c2ccccc21 (stereo unspecified)	none
O=C(NNC(=O)c1ccccc1O)c1ccc(S(=O)(=O)Nc2ccccc2)cc1	SR-BI DiI inh 113 (no result: FID counter) | DiI quench 0.4µM
COc1ccccc1C(CC(=O)Nc1ccccc1C)c1ccc(OC(C)C)cc1 (stereo unspecified)	SR-BI DiI inh inconclusive | DiI quench inactive
Cc1sc(NC(=O)Cc2ccc3c(c2)OCO3)nc1-c1ccc2c(c1)CCN2C(=O)c1cccc(F)c1	SR-BI DiI inh 77 | DiI quench inactive
CC1CCCCC1NC(=O)c1nn(C)c2c1CS(=O)(=O)c1ccccc1-2 (stereo unspecified)	SR-BI DiI inh 78 | DiI quench inactive
COCCOc1ccc(C(F)(F)F)cc1NC(=O)c1ccc(F)cc1	none
CC1CN(c2oc(COc3ccc(Cl)cc3Cl)nc2C#N)CC(C)O1 (stereo unspecified)	SR-BI DiI inh 81 | DiI quench inactive
CCC(C)c1ccccc1N1CC(C(=O)N2CCN(S(=O)(=O)c3cccc([N+](=O)[O-])c3)CC2)CC1=O (stereo unspecified)	none (no result: FID counter, Kir21 block, ANO1 block) | DiI quench inactive
CCOC(=O)C1CCN(C(=O)Cn2cnc3sc(C)c(S(=O)(=O)N4CCC(C)CC4)c3c2=O)CC1	SR-BI DiI inh inconclusive | DiI quench inactive
CNC(=O)c1ccc(Nc2nnc(-c3ccc(O)cc3)c3ccccc23)cc1	SR-BI DiI inh 99 | DiI quench inactive
Cc1cc2oc(=O)cc(-c3ccccc3)c2c(C)c1-c1ccc(C(F)(F)F)cc1	SR-BI DiI inh inconclusive (no result: FID counter, Kir21 block, ANO1 block) | DiI quench inactive
CC1CCc2c(sc3[nH]c(=S)n(C)c(=O)c23)C1 (stereo unspecified)	none
COc1ccc([C@H]2/C=C\CN(S(=O)(=O)c3ccc4ccccc4c3)[C@@H](C)C(=O)N2Cc2ccc(F)cc2)cc1	SR-BI DiI inh 72 (no result: FID counter) | DiI quench inactive
CCCCNC(=O)c1cccc(S(=O)(=O)N2CC3(C)CC2CC(C)(C)C3)c1 (stereo unspecified)	none (no result: FID counter, Kir21 block, ANO1 block)
O=C(NC(=S)Nc1ccccc1OC(F)F)c1ccc2c(c1)OCO2	none (no result: FID counter, Kir21 block, ANO1 block)
CCOc1ccccc1NC(=O)c1cc(S(=O)(=O)NCc2ccco2)ccc1F	none
CCn1c(COc2c(C)cccc2C)nnc1SCC(=O)N1CCN(c2ccccc2)CC1	SR-BI DiI inh 79 | DiI quench inactive
Cc1ccc(C(=O)COc2cc(O)c3c(=O)cc(-c4ccccc4)oc3c2)cc1	SR-BI DiI inh 78 | DiI quench inactive
N#C/C(=C\c1ccc(OCc2ccc(Br)cc2)cc1)C(=O)Nc1cccc(C(=O)O)c1	none
CCOc1ccc(S(=O)(=O)N2CCN(C(=O)C3CC3C)CC2)cc1 (stereo unspecified)	none (no result: FID counter, Kir21 block, ANO1 block)
Cc1cccc(C)c1OCc1cc(C(=O)NCC2CCCCC2)no1	none
Cc1nc(NCc2cccnc2)c2c3c(sc2n1)CC(C)CC3 (stereo unspecified)	SR-BI DiI inh inconclusive | DiI quench inactive
CC1CCc2c(sc(Nc3nc4c(F)cccc4s3)c2C(N)=O)C1 (stereo unspecified)	SR-BI DiI inh 80 | DiI quench 3.3µM
CC1CCN(CCCNC(=O)CN2C(=O)CSc3ccc(S(=O)(=O)N4CCOCC4)cc32)CC1	none
CN(Cc1ccc(OC(F)F)cc1)C(=O)c1ccccc1Sc1ccccc1C#N	SR-BI DiI inh 85 | DiI quench inactive
O=C(N/N=C/c1ccccc1O)c1cccc2ccccc12	none
O=C(COc1ccc(Cl)cc1)Nc1nc(-c2ccc(S(=O)(=O)N3CCOCC3)cc2)cs1	none
CCOc1ccc(NS(=O)(=O)c2ccc(C(=O)NNC(=O)c3ccccc3O)cc2)cc1	SR-BI DiI inh 127 (no result: FID counter) | DiI quench 0.61µM
Cc1ccccc1C(=O)Nc1cc(NC(=O)c2ccccc2C)cc(C(=O)O)c1	none | DiI quench inactive
Cc1sc(NC(=O)c2cccc([N+](=O)[O-])c2)c(C(N)=O)c1-c1ccc(C(C)(C)C)cc1	SR-BI DiI inh 77 | DiI quench inactive
COc1ccc(C2/C=C\CN(S(=O)(=O)c3ccc(C)cc3)CC(=O)N2Cc2cccc(F)c2)cc1 (stereo unspecified)	SR-BI DiI inh 80 (no result: FID counter, Kir21 block, ANO1 block) | DiI quench inactive
COc1cc(C2C3=C(Nc4nc(N)[nH]c(=O)c42)c2ccccc2C3=O)ccc1O (stereo unspecified)	none
CCCCNC(=O)c1onc(CSc2ccccc2)c1C(=O)O	none
O=C(NCc1ccccc1F)C1CCN(C(=O)c2sccc2-n2cccc2)CC1	none
